Reference: ChEMBL document CHEMBL1123904, “Synthesis, structure, and biological activity of certain 2-deoxy-beta-D-ribo-hexopyranosyl nucleosides and nucleotides” (J Med Chem, 1987)

Key:
[1] = substrate: Nc1ncnc2c1ncn2C1CC(O)C(O)C(CO)O1; assay: (§1) Kinetic parameters for adenosine deaminase (ADase) was determined
Procedure, shortened: (§2)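 Calf intestine adenosine deaminase; substrate and inhibitor kinetic parameters measured spectrophotometrically.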

[2] = substrate: Nc1ncnc2c1ncn2[C@@H]1O[C@H](CO)[C@@H](O)[C@H]1O; assay: as §1; procedure, shortened: as §2
[3] = substrate: Nc1nc(N)c2ncn(C3CC(O)C(O)C(CO)O3)c2n1; assay: as §1; procedure, shortened: as §2

B1: Adenosine deaminase (Bos taurus), P56658 (protein)
chain: MAQTPAFNKPKVELHVHLDGAIKPETILYYGRKRGIALPADTPEELQNIIGMDKPLSLPEFLAKFDYYMPAIAGCREAVKRIAYEFVEMKAKDGVVYVEVRYSPHLLANSKVEPIPWNQAEGDLTPDEVVSLVNQGLQEGERDFGVKVRSILCCMRHQPSWSSEVVELCKKYREQTVVAIDLAGDETIEGSSLFPGHVKAYAEAVKSGVHRTVHAGEVGSANVVKEAVDTLKTERLGHGYHTLEDATLYNRLRQENMHFEVCPWSSYLTGAWKPDTEHPVVRFKNDQVNYSLNTDDPLIFKSTLDTDYQMTKNEMGFTEEEFKRLNINAAKSSFLPEDEKKELLDLLYKAYGMPSPASAEQCL
- Km [1]: 57 µM
- Km [2]: 31 µM
- Km [3]: 900 µM
